Compound activity as filed in PubChem.
Most compounds without a hit are left out; they make up all but 5.1% or so of the library.
STAT1 act-1 = STAT1 signaling activators, primary screen, cell-based, HTS, luciferase reporter; NIH 3T3 STAT1-luciferase reporter, IFN-gamma, luminescence; 100% = IFN-gamma alone, no compound; activation (% of control), % at 5.5 µM; hit rate 2.6% among 200,000;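 active = activation above the screen-wide mean activation plus 3 SD, cut at about 130% in these data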;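 note: raw ratio to IFN-gamma control signal so 100% means no change and 0% no light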
NF-kB expr up = activators of NF-kB expression in neurons, primary screen, cell-based, HTS. human neuronal cells, NF-kB reporter expression; active compounds read high. fold change at 12.5 µM. hit rate 1.6% among 190,000. AID 1239, 2008; in the data active = fold change above about 3.3
STAT3 inh = IL-6 driven STAT3 reporter inhibitors, primary screen, U3A cells, luciferase, luminescence, MLSCN library. IL-6 STAT3-luciferase reporter; host cell line lacks STAT1. inhibition, % at 5.5 µM. hit rate 0.89% among 190,000. AID 862, 2007;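 active = inhibition above the mean inhibition across all screened compounds plus 3 SD, cut at about 44% in these data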;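 note: 0% = DMSO only wells and 100% = 100 µM nifuroxazide control wells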
STAT3 act-1 = IL-6 driven STAT3 reporter potentiators, primary screen, U3A cells, luciferase, luminescence, MLSCN library; activation (% of control), % at 5.6 µM; AID 871, 2007; IL-6 STAT3-luciferase reporter; 100% = signal with IL-6 EC80 alone; hit rate 0.91% among 190,000;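 active = activation above the screen-wide mean of compound activation plus 3 SD, cut at about 130% in these data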;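 note: 0% = background luminescence of wells with medium and substrate only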
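Test system: STAT3-luciferase reporter U3A cells; Detection: reporter luminescence signal; Times: 1 h compound pre-exposure, 6 h IL-6 stimulation, 37 °C; Benchmarks: IL-6-only high control; Also added: IL-6 stimulus at 33 ng/mL final.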
APP 5'UTR act = activators of APP 5'UTR luciferase reporter, primary screen, SH-SY5Y cells; SH-SY5Y APP 5'UTR luciferase reporter, luminescence; zero percent = DMSO vehicle wells; activation, % at 2 µM; hit rate 1% among 190,000; AID 1276, 2008;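 active = activation above a set limit, based on mean plus 3 SD of controls, cut at about 140% in these data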
STAT1 inh = STAT1 signaling inhibitors, primary screen, cell-based, HTS, luciferase reporter; NIH 3T3 STAT1-luciferase reporter, IFN-gamma, luminescence; inhibition, % at 5.5 µM; hit rate 0.35% among 200,000; AID 920, 2007;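 active = inhibition above a set limit, the mean inhibition across all tested compounds plus 3 SD, cut at about 34% in these data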;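 note: 0% = IFN-gamma with DMSO and 100% = IFN-gamma with 300 µM nifuroxazide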
STAT3 act-2 = STAT3 reporter potentiators, retest of hits, confirmation, U3A cells, luciferase, luminescence; hit rate 64% among 1,200; potentiation (% of control), % at 5.7 µM; shares compounds with STAT3 act-1; IL-6 potentiation; U3A cells lack STAT1; 100 means same as IL-6 alone;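 active = percent activation of the STAT3 luciferase reporter above a set limit taken from the earlier primary screen, cut at about 130% in these data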;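 note: 0% = background signal of medium plus substrate and 100% = median of IL-6 with DMSO wells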
NFkB act 2 = NF-kB reporter activators in human cells, counter-screen for STAT3 activator project. AID 1309, 2008. activation (% of control), % at 5.7 µM. NF-kappaB reporter activation. hit rate 11% among 1,200. shares compounds with STAT3 act-1; in the data active = activation above about 120%;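 note: reporter induced by TNF-alpha stimulation; 100% = median of stimulated DMSO wells and 0% = no signal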
STAT1 act-2 = STAT1 reporter activators, IFN-gamma induced, counter-screen for STAT3 activator project, cell-based, NIH 3T3, luciferase luminescence; AID 1318, 2008; activation (% of control), % at 5.7 µM; hit rate 13% among 1,200; NIH 3T3 STAT1-luciferase reporter; shares compounds with STAT3 act-1;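 active = activation above the solvent-only control well mean plus 3 SD, set per screening run, cut at about 120% in these data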;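 note: 100% = IFN-gamma with DMSO median signal so 100% means no change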
* hit, by the source's call; . = no result shown.

SMILES | STAT1 act-1 | NF-kB expr up | STAT3 inh | STAT3 act-1 | APP 5'UTR act | STAT1 inh | STAT3 act-2 | NFkB act 2 | STAT1 act-2
O=c1cc(O)c2ccccc2n1Cc1ccccc1F | 96 | 1.3 | -35 | 138* | 11 | 4 | 98 | 107 | 104
CC1CN(Cc2ccc(Cl)cc2Cl)CC(C)O1 (stereo not drawn) | 112 | 1.2 | -49 | 142* | 5 | -14 | 129 | 118 | 125*
Cc1cc2c(cc1C)CSC(c1ccc3ccccc3c1O)SC2 | 101 | 1.2 | -61 | 152* | 10 | -2 | 128 | 96 | 97
CN1N=C(C(=O)N2CCc3c([nH]c4ccccc34)C2c2c(F)cccc2Cl)CCC1=O (stereo not drawn) | 110 | 1.7 | -53 | 154* | 22 | -11 | 150* | 104 | 114
Cc1oc2c(cc(NS(=O)(=O)c3cccs3)c3ccccc32)c1C(=O)OC(C)C | 102 | 1.1 | -60 | 154* | 40 | -1 | 131 | 107 | 108
Fc1ccccc1C1c2[nH]c3ccccc3c2CCN1CCCn1cccn1 (stereo not drawn) | 104 | . | -44 | 144* | -7 | -7 | 133 | 102 | 93
CCCn1c(=O)c2ccccc2n2c(SCc3nnc(-c4ccccc4Br)o3)nnc12 | 99 | 1 | 4 | 103 | -4 | 1 | . | . | .
CN(C)c1ccc(P(=O)(CC(=O)N/N=C/c2ccc(C#N)cc2)OCCCl)cc1 (stereo not drawn) | 96 | 1.1 | -5 | 103 | -16 | 4 | . | . | .
O=C(Nc1c(C(=O)O)[nH]c2ccccc12)NC1CCCCC1 | 98 | 0.97 | -76 | 164* | 3 | 2 | 159* | 106 | 106
O=C(CSc1nnc2c3ccccc3c3ccccc3c2n1)Nc1ccccc1 | 88 | 1.7 | -55 | 158* | 1 | 13 | 162* | 105 | 92
CSc1nc2ccc(NC(=O)c3nn(C(C)C)c(=O)c4ccccc34)cc2s1 | 99 | 0.76 | 17 | 84 | 4 | 1 | . | . | .
COc1ccc(S(=O)(=O)Nc2c(C(=O)O)[nH]c3ccccc23)c(OC)c1 | 97 | 0.95 | -73 | 166* | -2 | 3 | 159* | 105 | 100
COC(=O)COC(=O)c1ccc(-n2nnnc2SC)cc1 | 106 | 1.1 | 6 | 97 | 7 | -6 | . | . | .
N#Cc1ccc(/C=C\c2nccc3c2[nH]c2ccccc23)cc1 | 119 | 0.72 | -62 | 157* | 10 | -24 | 141* | 103 | 103
CC1CCN(C(=O)Cn2c(=O)n(CCc3ccccc3)c(=O)c3ccccc32)CC1 | 88 | 0.4 | -47 | 140* | 17 | 13 | 138* | 102 | 83
O=Cc1ccc2cccnc2n1 | 106 | 0.88 | -49 | 148* | -1 | -7 | 146* | 106 | 103
Cc1ccc(CN2C(=O)N/C(=C/c3ccc4c(c3)n(C)c(=O)n4C)C2=O)cc1 | 70 | 1.4 | 38 | 69 | -24 | 32 | . | . | .
Cc1cc(NC(=O)C2CC2)n(-c2nc3ccccc3s2)n1 | 117 | 1.5 | -70 | 160* | -9 | -20 | 154* | 108 | 112
O=C(NCc1cccnc1)C(=O)Nc1nccs1 | 104 | 1.1 | 6 | 95 | 2 | -4 | . | . | .
CN(C)c1ccc(/C=C2\CCC/C(=C\c3ccccc3)C2=O)cc1 | 100 | 1 | 12 | 92 | 1 | 0 | . | . | .
CCOc1cc(C)ccc1OCc1nnc(SCC(=O)c2cccc([N+](=O)[O-])c2)n1CC | 97 | 1.4 | 3 | 102 | 12 | 3 | . | . | .
COc1ccc(O)c(-c2cc(-c3cccs3)[nH]n2)c1 | 115 | 2.3 | -45 | 144* | 50 | -16 | 128 | 113 | 105
C=CCSc1nc2ccccc2n1C(=O)/C=C/c1ccc(OC)c(OC)c1 | 93 | 0.99 | -5 | 109 | -8 | 7 | . | . | .
COc1cc2c(cc1OC)CN(C(C)C(=O)N1CCc3ccccc31)CC2 (stereo not drawn) | 105 | 0.86 | -11 | 106 | -2 | -6 | . | . | .
O=C(CCc1nnc(CCCCc2ccccc2)o1)N(CCO)Cc1ccccc1 | 102 | 1.1 | 2 | 110 | -4 | -3 | . | . | .
SMILES | STAT1 act-1 | NF-kB expr up | STAT3 inh | STAT3 act-1 | APP 5'UTR act | STAT1 inh | STAT3 act-2 | NFkB act 2 | STAT1 act-2
CCN(CC)C(=O)c1ccc2c(c1)nnn2C | 100 | 1.1 | 3 | 101 | 13 | 0 | . | . | .
COc1ccc2nc3c(cc2c1)c(NC(=O)C1CCCO1)nn3CC(C)C (stereo not drawn) | 100 | 0.45 | 36 | 71 | -4 | -1 | . | . | .
CC(=O)Nc1ccc(N/C=C(\C=O)c2nc3ccccc3o2)cc1 | 98 | 1.2 | -57 | 147* | -20 | 3 | 151* | 94 | 103
Cc1cccc2cc3c(NC(=O)c4ccccn4)nn(C)c3nc12 | 91 | 0.64 | -58 | 156* | 5 | 9 | 140* | 107 | 91
COc1ccc(SCC(=O)Nc2ccc(N3CCN(C)CC3)c(F)c2)cc1 | 90 | 1.4 | 17 | 90 | 25 | 9 | . | . | .
CCCCN(CCCC)S(=O)(=O)c1ccc(NC(=O)c2cccs2)cc1 | 99 | 0.54 | -58 | 145* | 0 | 1 | 93 | 94 | 94
CC(=O)Nc1ccc(NC(=S)Nc2ccccc2)cc1 | 99 | 1.1 | 6 | 103 | 15 | 3 | . | . | .
COc1cc(NC(=O)c2cc(-c3cccs3)on2)cc(OC)c1OC | 100 | 1.1 | 14 | 92 | -2 | -1 | . | . | .
COC(=O)c1sc(Nc2ccccc2)nc1C | 128 | 1.9 | 0 | 105 | 35 | -30 | . | . | .
Clc1ccc(SCCOCCN2CCc3ccccc3C2)cc1 | 94 | 0.8 | -28 | 137* | -3 | 5 | 123 | 108 | 97
N#C/C(=C\c1ccccc1[N+](=O)[O-])c1nc(C2CC2)cs1 | 106 | 2.8 | -48 | 146* | 18 | -7 | 154* | 106 | 110
O=C(Nc1ccc(F)cc1F)c1ccc(-n2cccn2)c([N+](=O)[O-])c1 | 102 | 1.2 | 16 | 91 | 7 | -5 | . | . | .
COc1ccc2c(c1)c1nnc(SC)nc1n2C | 124 | 1.3 | -65 | 160* | 11 | -27 | 171* | 113 | 128*
Cc1ccc2[nH]c(C(=O)O)c(NC(=O)CN3CCN(c4cccc(C)c4C)CC3)c2c1 | 102 | 1.4 | -55 | 147* | -23 | -2 | 132 | 99 | 103
